Laboratory results: ChEMBL document CHEMBL1149183, “Novel benzo[1,4]diazepin-2-one derivatives as endothelin receptor antagonists” (J Med Chem, 2004)

What was measured:
Cytochrome P450 3A4 = Cytochrome P450 3A4 (Homo sapiens, UniProt P08684); assay: Inhibition of human cytochrome P450 3A4; format: ADME
Method in brief: (§1)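 Human liver microsomes with isoform marker reactions near substrate Km: diclofenac 4'-hydroxylation (2C9), dextromethorphan […] (2D6), midazolam 1'-hydroxylation (3A4); metabolite formation by LC-MS/MS; IC50 reported.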

Endothelin-1 receptor = biological target: T1, Endothelin-1 receptor (Homo sapiens, UniProt P25101); assay: Antagonist activity towards human recombinant Endothelin A receptor expressed in chinese hamster ovary (CHO) cells determined using [125I]ET1 as radioligand; format: functional, cell-based
T1 sequence (P25101 whole entry): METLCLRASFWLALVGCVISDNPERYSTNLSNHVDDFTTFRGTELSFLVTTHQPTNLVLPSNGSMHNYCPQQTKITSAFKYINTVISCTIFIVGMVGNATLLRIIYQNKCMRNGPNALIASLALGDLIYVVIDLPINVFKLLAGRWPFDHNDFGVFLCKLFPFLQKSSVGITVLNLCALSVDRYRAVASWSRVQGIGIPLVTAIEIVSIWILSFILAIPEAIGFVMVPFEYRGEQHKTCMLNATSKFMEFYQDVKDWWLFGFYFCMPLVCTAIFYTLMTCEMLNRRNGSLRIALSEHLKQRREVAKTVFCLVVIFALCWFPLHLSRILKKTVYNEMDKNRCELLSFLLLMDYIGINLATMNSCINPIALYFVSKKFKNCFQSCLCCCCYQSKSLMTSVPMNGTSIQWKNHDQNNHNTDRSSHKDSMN

Cytochrome P450 2C9 = Cytochrome P450 2C9 (Homo sapiens, UniProt P11712); assay: Inhibition of human cytochrome P450 2C9; format: ADME; method in brief: as §1
Rattus norvegicus [1] = species on record: Rattus norvegicus; assay: Maximum effect on reduction of mean arterial blood pressure was determined in rats; format: functional
Method in brief: (§2)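 Single oral dose of 30 mg/kg suspended in 10% arabic gum to hypertensive Dahl salt-sensitive rats carrying telemetry for arterial pressure and heart rate; area between pre- and post-treatment pressure curves calculated; fall in mean arterial pressure and duration of action also taken from recordings.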

Rattus norvegicus [2] = assay: In vivo area between curve (ABC) as calculated from the blood pressure recordings before and after administration of 30 mg/kg to hypertensive Dahl salt sensitive rats; number of rats=15; format: functional; method in brief: as §2
Rattus norvegicus [3] = species on record: Rattus norvegicus; assay: Duration of action of compound for reducing the blood pressure of rats was determined; format: functional; method in brief: as §2
[4] = biological target: T2, Endothelin receptor type B (Homo sapiens, UniProt P24530); assay: Antagonist activity towards human recombinant Endothelin B receptor expressed in chinese hamster ovary (CHO) cells determined using [125I]ET1 as radioligand; format: functional, cell-based
T2 sequence (P24530 whole entry): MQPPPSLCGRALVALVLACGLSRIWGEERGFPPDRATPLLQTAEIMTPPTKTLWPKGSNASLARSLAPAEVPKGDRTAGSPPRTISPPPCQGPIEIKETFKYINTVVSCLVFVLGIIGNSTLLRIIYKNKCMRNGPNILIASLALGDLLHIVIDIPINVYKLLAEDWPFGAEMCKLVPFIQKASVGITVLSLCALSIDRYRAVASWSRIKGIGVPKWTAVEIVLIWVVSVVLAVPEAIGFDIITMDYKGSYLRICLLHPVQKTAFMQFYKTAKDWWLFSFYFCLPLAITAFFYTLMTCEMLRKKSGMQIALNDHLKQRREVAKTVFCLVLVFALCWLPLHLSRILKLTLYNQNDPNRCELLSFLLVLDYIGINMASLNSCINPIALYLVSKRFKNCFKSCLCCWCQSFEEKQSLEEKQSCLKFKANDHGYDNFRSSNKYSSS

[5] = Log D value was evaluated; format: physicochemical; settings: octanol/water, pH 7.4; read-out: Log D7.4
Method in brief: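 Shake-flask partition, n-octanol versus aqueous phase buffered to pH 7.4 (67 mM KH2PO4/67 mM Na2HPO4), volume ratio 1:9; both phases assayed by HPLC.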

Endothelin receptor [6] = biological target: T3, Endothelin receptor (Rattus norvegicus, UniProt P26684+P21451); assay: Inhibitory potency at native endothelin A and endothelin B receptors by inhibiting endothelin-1 contractions of rat aortic rings; format: functional
T3 sequence (P26684 whole entry): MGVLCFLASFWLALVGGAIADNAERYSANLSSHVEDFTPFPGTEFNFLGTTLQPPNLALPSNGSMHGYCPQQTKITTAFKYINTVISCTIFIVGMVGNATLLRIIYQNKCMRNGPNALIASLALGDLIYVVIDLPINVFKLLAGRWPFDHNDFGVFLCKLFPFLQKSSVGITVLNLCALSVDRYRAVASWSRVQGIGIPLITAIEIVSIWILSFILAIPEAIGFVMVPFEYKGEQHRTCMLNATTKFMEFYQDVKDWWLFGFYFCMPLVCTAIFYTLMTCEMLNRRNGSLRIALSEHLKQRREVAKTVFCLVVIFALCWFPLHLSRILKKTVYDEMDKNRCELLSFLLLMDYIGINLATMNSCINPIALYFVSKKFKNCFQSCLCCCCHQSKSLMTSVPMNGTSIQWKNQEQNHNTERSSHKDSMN
T3 sequence (P21451 whole entry): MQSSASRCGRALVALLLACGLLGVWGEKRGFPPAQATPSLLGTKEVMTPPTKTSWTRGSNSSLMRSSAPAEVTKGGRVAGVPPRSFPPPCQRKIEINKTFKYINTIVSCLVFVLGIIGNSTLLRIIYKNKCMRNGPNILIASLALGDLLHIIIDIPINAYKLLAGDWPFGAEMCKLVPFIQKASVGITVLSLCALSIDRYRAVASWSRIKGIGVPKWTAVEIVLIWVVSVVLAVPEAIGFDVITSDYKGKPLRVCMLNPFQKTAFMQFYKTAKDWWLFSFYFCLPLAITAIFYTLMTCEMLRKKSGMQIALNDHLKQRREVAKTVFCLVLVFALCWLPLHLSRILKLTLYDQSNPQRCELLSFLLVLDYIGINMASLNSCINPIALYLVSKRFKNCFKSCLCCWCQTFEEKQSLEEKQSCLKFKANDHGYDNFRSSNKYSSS

Cytochrome P450 2D6 = Cytochrome P450 2D6 (Homo sapiens, UniProt P10635); assay: Inhibition of human cytochrome P450 2D6; format: ADME; method in brief: as §1
Endothelin receptor [7] = biological target: T3, Endothelin receptor; assay: Inhibitory potency at native endothelin A and B receptors by inhibiting sarafotoxin Sf6 contractions of rat tracheal rings; format: functional

Sequence of Cytochrome P450 3A4 (P08684 whole entry, canonical isoform): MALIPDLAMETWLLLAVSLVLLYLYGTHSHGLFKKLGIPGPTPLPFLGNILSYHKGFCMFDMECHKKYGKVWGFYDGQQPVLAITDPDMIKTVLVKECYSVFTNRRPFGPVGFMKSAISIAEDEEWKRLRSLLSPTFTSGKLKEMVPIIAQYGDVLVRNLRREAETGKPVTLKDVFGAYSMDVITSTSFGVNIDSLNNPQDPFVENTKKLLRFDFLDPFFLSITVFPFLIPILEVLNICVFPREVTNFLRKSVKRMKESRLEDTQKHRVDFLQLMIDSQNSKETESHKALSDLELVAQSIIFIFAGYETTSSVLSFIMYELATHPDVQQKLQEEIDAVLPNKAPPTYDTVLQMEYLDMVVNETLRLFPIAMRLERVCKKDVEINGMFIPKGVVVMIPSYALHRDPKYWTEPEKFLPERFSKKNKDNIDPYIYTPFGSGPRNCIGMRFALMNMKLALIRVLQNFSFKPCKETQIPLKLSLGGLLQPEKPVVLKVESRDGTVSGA
Sequence of Cytochrome P450 2D6 (P10635 whole entry): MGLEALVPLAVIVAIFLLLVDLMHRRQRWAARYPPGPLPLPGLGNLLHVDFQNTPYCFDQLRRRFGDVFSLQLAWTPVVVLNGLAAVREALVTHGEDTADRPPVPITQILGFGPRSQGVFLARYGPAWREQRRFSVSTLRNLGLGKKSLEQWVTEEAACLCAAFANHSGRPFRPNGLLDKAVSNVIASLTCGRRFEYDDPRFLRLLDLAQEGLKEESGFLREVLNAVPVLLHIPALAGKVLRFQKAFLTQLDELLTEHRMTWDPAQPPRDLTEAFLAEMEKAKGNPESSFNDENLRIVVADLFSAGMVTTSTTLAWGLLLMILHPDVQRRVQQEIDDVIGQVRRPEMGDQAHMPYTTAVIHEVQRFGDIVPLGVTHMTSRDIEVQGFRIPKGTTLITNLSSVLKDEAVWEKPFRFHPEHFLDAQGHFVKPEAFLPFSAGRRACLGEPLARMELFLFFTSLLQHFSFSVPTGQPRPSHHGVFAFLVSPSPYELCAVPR
Sequence of Cytochrome P450 2C9 (P11712 whole entry): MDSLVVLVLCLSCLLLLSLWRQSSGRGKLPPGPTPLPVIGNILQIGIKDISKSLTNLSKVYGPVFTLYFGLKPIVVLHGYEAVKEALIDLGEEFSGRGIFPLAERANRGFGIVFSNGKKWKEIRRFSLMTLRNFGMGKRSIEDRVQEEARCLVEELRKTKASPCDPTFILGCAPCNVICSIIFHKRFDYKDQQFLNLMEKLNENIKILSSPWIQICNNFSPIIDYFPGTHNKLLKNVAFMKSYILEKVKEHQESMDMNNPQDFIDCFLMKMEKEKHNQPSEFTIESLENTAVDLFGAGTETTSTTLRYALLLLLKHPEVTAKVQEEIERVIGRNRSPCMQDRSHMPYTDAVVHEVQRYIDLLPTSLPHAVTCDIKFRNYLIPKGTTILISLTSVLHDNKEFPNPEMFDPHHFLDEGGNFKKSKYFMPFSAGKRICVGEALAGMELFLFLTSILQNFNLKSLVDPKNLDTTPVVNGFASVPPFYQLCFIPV

With `Cc1cc(C)nc(O[C@H](C(=O)O)[C@@]2(c3cccc(-c4ccccc4)c3)NCC(=O)N(Cc3c(F)cc(F)cc3F)c3ccccc32)n1` (racemic) as the molecule, how does the IC50 (Cytochrome P450 3A4) read?
Its IC50 is 7 µM.

And the IC50 (Endothelin-1 receptor)?
Its IC50 is 0.0079 µM.

What about the IC50 (Cytochrome P450 2C9) of the same molecule?
The IC50 was 28 µM.

What about the Max effect (Rattus norvegicus [1]) of the same molecule?
The Max effect was -12 mmHg.

What about the ABC (Rattus norvegicus [2]) of the same molecule?
The ABC was 250 mmHg·h.

And the Duration of action (Rattus norvegicus [3])?
Its Duration of action is 24 h.

And the IC50 [4]?
Its IC50 is 0.0898 µM.

And the logD [5]?
The logD was 1.8.

What about the pA2 (Endothelin receptor [6]) of the same molecule?
Its pA2 is 9.03.

And the IC50 (Cytochrome P450 2D6)?
Its IC50 is greater than 50 µM.

What about the pA2 (Endothelin receptor [7]) of the same molecule?
Its pA2 is 7.07.
